Here are results for 38 molecules from ChEMBL document CHEMBL4049441, “Transforming Sphingosine Kinase 1 Inhibitors into Dual and Sphingosine Kinase 2 Selective Inhibitors: Design, Synthesis, and in Vivo Activity” (J Med Chem, 2017).

The target in assay [1] is T1, Sphingosine kinase 2 (Homo sapiens) (UniProt Q9NRA0).
T1 sequence (whole entry): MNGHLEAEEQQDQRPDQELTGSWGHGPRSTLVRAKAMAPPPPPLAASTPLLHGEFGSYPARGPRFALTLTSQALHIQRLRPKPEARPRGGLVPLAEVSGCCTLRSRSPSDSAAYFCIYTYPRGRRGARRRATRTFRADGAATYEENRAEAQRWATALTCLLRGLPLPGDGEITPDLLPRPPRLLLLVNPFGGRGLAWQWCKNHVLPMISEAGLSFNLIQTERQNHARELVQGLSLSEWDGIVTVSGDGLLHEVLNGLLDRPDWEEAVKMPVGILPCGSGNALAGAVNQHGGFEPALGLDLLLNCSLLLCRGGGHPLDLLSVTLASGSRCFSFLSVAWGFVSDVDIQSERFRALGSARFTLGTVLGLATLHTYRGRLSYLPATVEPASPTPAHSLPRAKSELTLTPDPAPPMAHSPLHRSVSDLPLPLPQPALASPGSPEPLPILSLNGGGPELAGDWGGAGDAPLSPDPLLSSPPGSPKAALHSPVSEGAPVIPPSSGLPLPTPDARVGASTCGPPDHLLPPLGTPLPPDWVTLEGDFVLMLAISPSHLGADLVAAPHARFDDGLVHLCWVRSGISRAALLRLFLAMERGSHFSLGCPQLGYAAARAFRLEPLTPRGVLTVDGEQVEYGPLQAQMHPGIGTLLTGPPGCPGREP
As to the kind of experiment: Inhibition of recombinant human SPHK2 assessed as residual activity at 0.3 uM using sphingosine as substrate after 30 mins in presence of gamma-[32P]-ATP by liquid scintillation counting relative to control. A digest of the protocol: (§1)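 Recombinant human SphK1 or SphK2 from cell lysate, briefly incubated with or without compound at 0.3 μM, sphingosine (5 μM for SphK1, 10 μM for SphK2) and 250 μM γ-[³²P]ATP. Radiolabelled S1P extracted, resolved by TLC and counted by scintillation. Activity reported as % of no-inhibitor control; triplicate.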

For assay [2], the target named is T2, Sphingosine kinase 2 (Homo sapiens, UniProt Q9NRA0).
T2 sequence (Q9NRA0 whole entry): T1 sequence (whole entry)
As to the kind of experiment: Inhibition of recombinant human SPHK2 at using sphingosine as substrate after 30 mins in presence of gamma-[32P]-ATP by liquid scintillation counting.

The target in assay [3] is T1, Sphingosine kinase 2 (Homo sapiens). The assay is described as follows: Inhibition of SPHK2 in human U937 cells assessed as decrease in S1P levels after 2 hrs by LC-MS/MS analysis. Type of assay: cell-based. A digest of the protocol: (§2)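 U937 human histiocytic lymphoma cells (express both SphK isotypes) incubated with compound for 2 h, pelleted, lysed; 2–3 × 10⁶ cells extracted in methanol:chloroform (3:1) with D7-S1P/D7-sphingosine internal standards, KOH hydrolysis, then S1P and sphingosine measured by LC-MS-MS. Expressed as pmol per 10⁶ cells; duplicate experiments; unpaired t test against control.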

For assay [4] the target is unchanged. As to the kind of experiment: Inhibition of SPHK2 in human U937 cells assessed as effect on sphingosine levels at 0.1 to 1 uM after 2 hrs by LC-MS/MS analysis. The assay is classed as cell-based. The gist of the method: as §2
Assay [5] concerns the target T3, Sphingosine kinase 2 (Mus musculus, UniProt Q9JIA7).
T3 sequence (Q9JIA7 whole entry): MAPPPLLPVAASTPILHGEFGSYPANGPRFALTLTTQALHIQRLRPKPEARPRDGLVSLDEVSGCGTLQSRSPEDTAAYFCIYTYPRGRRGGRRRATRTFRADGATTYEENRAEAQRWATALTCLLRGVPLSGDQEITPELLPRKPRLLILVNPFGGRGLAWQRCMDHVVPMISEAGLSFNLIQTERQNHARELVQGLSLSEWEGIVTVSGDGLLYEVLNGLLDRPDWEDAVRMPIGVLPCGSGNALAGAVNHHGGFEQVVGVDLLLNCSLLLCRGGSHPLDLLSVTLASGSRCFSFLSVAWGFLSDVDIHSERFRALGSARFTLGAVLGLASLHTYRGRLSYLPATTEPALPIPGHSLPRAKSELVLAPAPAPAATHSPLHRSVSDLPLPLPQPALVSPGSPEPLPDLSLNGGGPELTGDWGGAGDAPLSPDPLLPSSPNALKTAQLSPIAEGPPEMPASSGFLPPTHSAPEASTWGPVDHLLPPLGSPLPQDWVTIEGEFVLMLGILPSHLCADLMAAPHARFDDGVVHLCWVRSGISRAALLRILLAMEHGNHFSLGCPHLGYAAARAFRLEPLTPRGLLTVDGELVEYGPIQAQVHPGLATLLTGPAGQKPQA
The assay is described as follows: Inhibition of recombinant mouse SPHK2 using sphingosine as substrate in presence ATP.

Assay [6] deals with T4, Sphingosine kinase 1 (Homo sapiens, UniProt Q9NYA1). As to the kind of experiment: Inhibition of recombinant human SPHK1 using sphingosine as substrate in presence ATP. The gist of the method:
as §1

Assay [7] in a line: Selectivity ratio of Ki for recombinant human SPHK1 to Ki for recombinant mouse SPHK2.
For assay [8], the target named is T1, Sphingosine kinase 2 (Homo sapiens). As to the kind of experiment: Inhibition of recombinant human SPHK2 using sphingosine as substrate up to 1 uM after 30 mins in presence of gamma-[32P]-ATP by liquid scintillation counting.
The test system of assay [9] is Mus musculus. As to the kind of experiment: In vivo inhibition of SPHK2 in C57BL/6J mouse assessed as increase in S1P levels at 10 mg/kg, ip after 2 to 6 hrs by LC-MS/MS analysis. Type of assay: functional, organism-based. A digest of the protocol: (§3)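 Single intraperitoneal dose of 10 mg/kg in C57BL6/j mice, groups of 3 to 4; vehicle controls received an equal volume of 2% hydroxypropyl-β-cyclodextrin. Blood was sampled at set time points over 24 h. Whole blood (10 μl) was extracted in methanol:chloroform (3:1) with D7-S1P and D7-sphingosine internal standards, base-hydrolysed with KOH, and S1P quantified by reverse-phase C18 LC-MS-MS.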

The subject of assay [10] is Mus musculus. As to the kind of experiment: In vivo inhibition of SPHK2 in C57BL/6J mouse assessed as increase in S1P levels at 10 mg/kg, ip after 24 hrs by LC-MS/MS analysis. Type of assay: functional, organism-based. A digest of the protocol: as §3
Assay [11] addresses T1, Sphingosine kinase 2 (Homo sapiens). As to the kind of experiment: Inhibition of SPHK2 in human U937 cells assessed as effect on sphingosine levels at 0.3 to 1 uM after 2 hrs by LC-MS/MS analysis. The assay is classed as cell-based. The gist of the method:
as §2

The target in assay [12] is T4, Sphingosine kinase 1.

The source made the active and inactive calls. The rule behind the calls is not given here.

T4 sequence (Q9NYA1 whole entry): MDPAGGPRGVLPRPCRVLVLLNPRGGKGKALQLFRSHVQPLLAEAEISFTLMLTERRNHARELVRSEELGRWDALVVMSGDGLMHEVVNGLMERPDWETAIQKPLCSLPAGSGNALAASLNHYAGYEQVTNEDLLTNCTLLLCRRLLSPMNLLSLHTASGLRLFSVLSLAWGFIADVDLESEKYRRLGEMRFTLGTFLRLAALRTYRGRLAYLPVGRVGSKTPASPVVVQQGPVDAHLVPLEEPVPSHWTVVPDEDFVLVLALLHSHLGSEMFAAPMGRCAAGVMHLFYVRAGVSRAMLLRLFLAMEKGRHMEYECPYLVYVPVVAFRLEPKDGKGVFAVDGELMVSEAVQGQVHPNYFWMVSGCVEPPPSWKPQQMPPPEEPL

As for `N=C(N)N1CCC[C@H]1Cc1nc(-c2ccc(Nc3nc(-c4ccc(Cl)cc4)cs3)cc2)no1`, the Activity in assay [1] came out at 51%.
The same measure, in the same setting: under `N=C(N)N1CCC[C@H]1Cc1nc(-c2ccc(Nc3nc(-c4cc(C(F)(F)F)ccc4F)cs3)cc2)no1` stands 48%.
For the molecule `N=C(N)N1CCC[C@H]1Cc1nc(-c2ccc(Nc3nc(-c4cccc(C(F)(F)F)c4)cs3)cc2)no1`, the Activity in [1] was 28%. In addition, the Ki in assay [2] came to 90 nM. Moreover, the inhibition entry in assay [3] is “Dose-dependent effect”. The inhibition result in assay [4] is “Active”.
As for `N=C(N)N1CCC[C@H]1Cc1nc(-c2ccc(Nc3nc(-c4cccc(-c5ccccc5)c4)cs3)cc2)no1`, the Activity in [1] was 73%.
For `N=C(N)N1CCC[C@H]1Cc1nc(-c2ccc(Nc3nc(-c4ccc(F)c(C(F)(F)F)c4)cs3)cc2)no1`, the Activity in [1] came out at 33%. The inhibition constant Ki in [2] came to 170 nM.
Consider `CCCCCCCCc1ccc2cc(-c3noc(C4CCCN4C(=N)N)n3)ccc2c1` (single isomer, unassigned), for which the inhibition constant (Ki) in [5] worked out at 1300 nM; in [6] it was 12000 nM. Also, in [7], the Ratio Ki stood at 10.
In the case of `N=C(N)N1CCC[C@H]1Cc1nc(-c2ccc(Nc3nc(-c4ccccc4F)cs3)cc2)no1`, the Activity in [1] was found to be 44%.
Same read-out and setting: as for `N=C(N)N1CCC[C@H]1Cc1nc(-c2ccc(Nc3nc(-c4cccc(F)c4)cs3)cc2)no1`, the figure is 45%.
Still for that read-out and setting: under `COc1cccc(-c2csc(Nc3ccc(-c4noc(C[C@@H]5CCCN5C(=N)N)n4)cc3)n2)c1` stands 100%.
Take `N=C(N)N1CCC[C@H]1Cc1nc(-c2ccc(Nc3nc(-c4ccc(C(F)(F)F)cc4)cs3)cc2)no1`: the Activity in assay [1] is 36%. Moreover, the Ki in assay [2] was 390 nM.
As for `Cc1ccc(-c2csc(Nc3ccc(-c4noc(C[C@@H]5CCCN5C(=N)N)n4)cc3)n2)cc1C`, in assay [1], the Activity came to 67%.
Same read-out and setting: under `N=C(N)N1CCC[C@H]1Cc1nc(-c2ccc(Nc3nc(-c4ccc(F)c(F)c4)cs3)cc2)no1` stands 51%; under `N=C(N)N1CCC[C@H]1Cc1nc(-c2ccc(Nc3nc(-c4ccc(-c5cccc(C(F)(F)F)c5)cc4)cs3)cc2)no1`, 85%.
For the molecule `CN(c1ccc(-c2noc(C[C@@H]3CCCN3C(=N)N)n2)cc1)c1nc(-c2ccc(-c3ccccc3)cc2)cs1`, in assay [1], the Activity amounted to 100%. In addition, the inhibition entry in [8] was “inactive”.
For `N=C(N)N1CCC[C@H]1Cc1nc(-c2ccc(Nc3nc(-c4ccc(-c5ccc(F)cc5)cc4)cs3)cc2)no1`, in assay [1], the Activity is 31%.
On the same count and under the same terms, under `N=C(N)N1CCC[C@H]1Cc1nc(-c2ccc(Nc3nc(-c4ccncc4)cs3)cc2)no1` stands 94%; under `N=C(N)N1CCC[C@H]1Cc1nc(-c2ccc(Nc3nc(-c4ccc(Cl)c(Cl)c4)cs3)cc2)no1`, 46%.
In the case of `N=C(N)N1CCC[C@H]1Cc1nc(-c2ccc(Nc3nc(-c4cccc(Cl)c4)cs3)cc2)no1`, the Activity in assay [1] amounted to 45%.
Consider `N=C(N)N1CCC[C@H]1Cc1nc(-c2ccc(Nc3nc(-c4cc(F)cc(F)c4)cs3)cc2)no1`, for which the Activity in [1] was 43%.
Same read-out and setting: as for `N=C(N)N1CCC[C@H]1Cc1nc(-c2ccc(Nc3nc(-c4cccc(Br)c4)cs3)cc2)no1`, the figure is 44%.
Regarding `N=C(N)N1CCC[C@H]1Cc1nc(-c2ccc(Nc3nc(-c4ccc(-c5ccccc5)cc4)cs3)cc2)no1`, the Activity in assay [1] came to 27%. Also, in assay [2], the inhibition constant (Ki) worked out at 90 nM. For the same molecule, in assay [3], the inhibition result is “Dose-dependent effect”. In addition, the inhibition entry in assay [4], in assay [9] and in assay [11] was “Active” in each case. Besides, the inhibition entry in assay [10] was “inactive”.
For `COc1ccc(-c2csc(Nc3ccc(-c4noc(C[C@@H]5CCCN5C(=N)N)n4)cc3)n2)cc1OC`, the Activity in assay [1] was 100%.
Still for that read-out and setting: as for `N=C(N)N1CCC[C@H]1Cc1nc(-c2ccc(Nc3nc(-c4ccc(Br)cc4)cs3)cc2)no1`, the figure is 46%; as for `COc1ccc(-c2csc(Nc3ccc(-c4noc(C[C@@H]5CCCN5C(=N)N)n4)cc3)n2)cc1`, 100%; as for `N=C(N)N1CCC[C@H]1Cc1nc(-c2ccc(Nc3nc(-c4ccc(-c5ccc(C(F)(F)F)cc5)cc4)cs3)cc2)no1`, 96%.
Still for that read-out and setting: as for `N=C(N)N1CCC[C@H]1Cc1nc(-c2ccc(Nc3nc(-c4cc5ccccc5o4)cs3)cc2)no1`, the figure is 67%; as for `N=C(N)N1CCC[C@H]1Cc1nc(-c2ccc(Nc3nc(-c4cccnc4)cs3)cc2)no1`, 94%; as for `N=C(N)N1CCC[C@H]1Cc1nc(-c2ccc(Nc3nc(-c4ccc(F)cc4)cs3)cc2)no1`, 55%.
The same measure, in the same setting: as for `N=C(N)N1CCC[C@H]1Cc1nc(-c2ccc(Nc3nc(-c4ccccc4C(F)(F)F)cs3)cc2)no1`, the figure is 72%; as for `N=C(N)N1CCC[C@H]1Cc1nc(-c2ccc(Nc3nc(-c4cc(C(F)(F)F)cc(C(F)(F)F)c4)cs3)cc2)no1`, 63%.
`CCCCCOc1ccc2cc(-c3noc([C@H]4[C@@H](O)CCN4C(=N)N)n3)ccc2c1` came in with a Ki in assay [12] of 730 nM.
`N=C(N)N1CCC[C@H]1Cc1nc(-c2ccc(Oc3nc(-c4ccc(C(F)(F)F)cc4)cs3)cc2)no1`: in [1], the Activity is 55%.
Still for that read-out and setting: under `COc1ccc(-c2csc(Nc3ccc(-c4noc(C[C@@H]5CCCN5C(=N)N)n4)cc3)n2)cc1Cl` stands 71%; under `Cc1ccc(-c2csc(Nc3ccc(-c4noc(C[C@@H]5CCCN5C(=N)N)n4)cc3)n2)cc1`, 80%.
Still for that read-out and setting: as for `N=C(N)N1CCC[C@H]1Cc1nc(-c2ccc(Nc3nc(-c4ccccc4)cs3)cc2)no1`, the figure is 83%; as for `N=C(N)N1CCC[C@H]1Cc1nc(-c2ccc(Nc3nc(-c4cccc(OC(F)(F)F)c4)cs3)cc2)no1`, 82%.
For `N=C(N)N1CCC[C@H]1Cc1nc(-c2ccc(Nc3nc(-c4cc(F)cc(C(F)(F)F)c4)cs3)cc2)no1`, the Activity in [1] was found to be 30%. Also, the Ki in [2] worked out at 170 nM.
The matching figures for `N=C(N)N1CCC[C@H]1Cc1nc(-c2ccc(Nc3nc(-c4ccc(OC(F)(F)F)cc4)cs3)cc2)no1`: 44% and 250 nM.

One may read the Ki as the dissociation constant of the complex between target and ligand, obtained from inhibition or displacement.
